According to ChEMBL document CHEMBL5678799 (Biochem J, 2009):
Active and inactive are the calls of the source. No cut-off for these calls is given here.

Assays:
[1] = target: Serine/threonine-protein kinase D1 (Homo sapiens) (UniProt Q15139); assay: Inhibition of recombinant human N-terminal His6-tagged PKD1 (2 to 912 residues) expressed in baculovirus infected Sf21 cells assessed as remaining activity at 1 uM using KKLNRTLSVA as substrate incubated for 30 mins in presence of [gamma-33P]ATP by filter binding method relative to control
[2] = target: Mitogen-activated protein kinase 11 (Homo sapiens) (UniProt Q15759); assay: Inhibition of recombinant human N-terminal GST-tagged P38beta (1 to 364 residues) expressed in Escherichia coli assessed as remaining activity at 10 uM using MBP as substrate incubated for 30 mins in presence of [gamma-33P]ATP by filter binding method relative to control
Method in brief: (§1)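 Panel assays were run for 30 min at 21 °C, within the linear range for time and enzyme. […] Results are percent activity remaining relative to compound-free control, averaged from triplicate ± S.D.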

[3] = target: Serine/threonine-protein kinase PAK 4 (Homo sapiens) (UniProt O96013); assay: Inhibition of recombinant human N-terminal GST-tagged PAK4 (2 to 519 residues) expressed in Escherichia coli assessed as remaining activity at 1 uM using RRRLSFAEPG as substrate incubated for 30 mins in presence of [gamma-33P]ATP by filter binding method relative to control
Method in brief: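 Radiometric kinase panel run robotically at room temperature (21 °C) for 30 min, linear in time and enzyme. […] Activity is expressed as percent of control without compound, from triplicate determinations ± S.D.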

[4] = target: Mitogen-activated protein kinase 11 (Homo sapiens) (UniProt Q15759); assay: Inhibition of recombinant human N-terminal GST-tagged P38beta (1 to 364 residues) expressed in Escherichia coli assessed as remaining activity at 1 uM using MBP as substrate incubated for 30 mins in presence of [gamma-33P]ATP by filter binding method relative to control
Method in brief: as §1

[5] = target: Tyrosine-protein kinase Yes (Homo sapiens) (UniProt P07947); assay: Inhibition of recombinant human N-terminal His6-tagged YES1 (1 to 543 residues) expressed in baculovirus infected Sf21 cells assessed as remaining activity at 1 uM using Poly(Glu,Tyr) as substrate incubated for 30 mins in presence of [gamma-33P]ATP by filter binding assay relative to control
Method in brief: (§2)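 Radiometric panel assay run robotically at 21 °C for 30 min, linear in time and enzyme. […] Activity is expressed as percentage of the compound-omitted control, averaged from triplicates ± S.D.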

[6] = target: Ribosomal protein S6 kinase alpha-1 (Homo sapiens) (UniProt Q15418); assay: Inhibition of recombinant human N-terminal His6-tagged RSK1 (1 to 735 residues) expressed in baculovirus infected Sf21 cells assessed as remaining activity at 1 uM using KKLNRTLSVA as substrate incubated for 30 mins in presence of [gamma-33P]ATP by filter binding assay relative to control
[7] = target: Calcium/calmodulin-dependent protein kinase type 1 (Homo sapiens) (UniProt Q14012); assay: Inhibition of recombinant human N-terminal GST-tagged CAMK1alpha (2 to 369 residues) expressed in Escherichia coli assessed as remaining activity at 10 uM using YLRRRLSDSNF as substrate incubated for 30 mins in presence of [gamma-33P]ATP by filter binding method relative to control
Method in brief: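 Run robotically for 30 min at 21 °C under linear conditions. Compound at 1 or 10 µM. Percentage activity remaining versus control without compound, triplicate mean ± S.D.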

[8] = target: Insulin receptor-related protein (Homo sapiens) (UniProt P14616); assay: Inhibition of recombinant human N-terminal His6-tagged IRR (944 to 1236 residues) expressed in baculovirus infected Sf21 cells assessed as remaining activity at 1 uM using MBP as substrate incubated for 30 mins in presence of [gamma-33P]ATP by filter binding method relative to control
[9] = target: Tyrosine-protein kinase Lck (Homo sapiens) (UniProt P06239); assay: Inhibition of recombinant human N-terminal His6-tagged LCK (2 to 509 residues) expressed in baculovirus infected Sf21 cells assessed as remaining activity at 10 uM using KVEKIGEGTYGVVYK as substrate incubated for 30 mins in presence of [gamma-33P]ATP by filter binding method relative to control
Method in brief: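 Assays ran 30 min at 21 °C, robotically and in the linear range. Remaining activity is given relative to incubations lacking compound, as the average of triplicate determinations ± S.D.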

[10] = target: MAP kinase-interacting serine/threonine-protein kinase 1 (Homo sapiens) (UniProt Q9BUB5); assay: Inhibition of recombinant human N-terminal GST-tagged C-terminal His6-tagged MNK1 (2 to 424 residues) expressed in Escherichia coli assessed as remaining activity at 10 uM using eIF4E as substrate incubated for 30 mins in presence of [gamma-33P]ATP by filter binding method relative to control
[11] = target: Mitogen-activated protein kinase; ERK1/ERK2 (Homo sapiens) (UniProt P27361+P28482); assay: Inhibition of ERK1/2 in serum starved/PMA-stimulated HEK293 cells assessed as reduction in ERK1/2 phosphorylation at T202/Y204 residues at 1 uM incubated for 30 mins by immunoblot analysis; format: cell-based
mTORC1 (Homo sapiens) [12] = target: T1, mTORC1 (Homo sapiens) (UniProt P42345+Q8N122+Q9BVC4); details: HEK293, dose 30-1000 nM, time 30.0 min
[13] = target: Insulin receptor (Homo sapiens) (UniProt P06213); assay: Inhibition of recombinant human N-terminal His6-tagged IR (1001 to 1382 residues) expressed in baculovirus infected Sf21 cells assessed as remaining activity at 10 uM using KKSRGDYMTMQIG as substrate incubated for 30 mins in presence of [gamma-33P]ATP by filter binding method relative to control
[14] = target: Mitogen-activated protein kinase 9 (Homo sapiens) (UniProt P45984); assay: Inhibition of recombinant human N-terminal His6-tagged JNK2alpha2 (1 to 424 residues) expressed in baculovirus infected Sf21 cells assessed as remaining activity at 10 uM using ATF2 as substrate incubated for 30 mins in presence of [gamma-33P]ATP by filter binding method relative to control
[15] = target: Serine/threonine-protein kinase 3 (Homo sapiens) (UniProt Q13188); assay: Inhibition of recombinant human N-terminal GST-tagged MST2 (2 to 491 residues) expressed in baculovirus infected Sf21 cells assessed as remaining activity at 1 uM using MBP as substrate incubated for 30 mins in presence of [gamma-33P]ATP by filter binding method relative to control
Method in brief: as §1

mTORC1 (Homo sapiens) [16] = target: T1, mTORC1 (Homo sapiens); details: HEK293, dose 30-1000 nM, time 30.0 min; remark: listed apart in the source
[17] = target: Tyrosine-protein kinase Yes (Homo sapiens) (UniProt P07947); assay: Inhibition of recombinant human N-terminal His6-tagged YES1 (1 to 543 residues) expressed in baculovirus infected Sf21 cells assessed as remaining activity at 10 uM using Poly(Glu,Tyr) as substrate incubated for 30 mins in presence of [gamma-33P]ATP by filter binding assay relative to control
Method in brief: as §2

Mitogen-activated protein kinase 11 (Homo sapiens), sequence (Q15759 whole entry, the tested form may be a part): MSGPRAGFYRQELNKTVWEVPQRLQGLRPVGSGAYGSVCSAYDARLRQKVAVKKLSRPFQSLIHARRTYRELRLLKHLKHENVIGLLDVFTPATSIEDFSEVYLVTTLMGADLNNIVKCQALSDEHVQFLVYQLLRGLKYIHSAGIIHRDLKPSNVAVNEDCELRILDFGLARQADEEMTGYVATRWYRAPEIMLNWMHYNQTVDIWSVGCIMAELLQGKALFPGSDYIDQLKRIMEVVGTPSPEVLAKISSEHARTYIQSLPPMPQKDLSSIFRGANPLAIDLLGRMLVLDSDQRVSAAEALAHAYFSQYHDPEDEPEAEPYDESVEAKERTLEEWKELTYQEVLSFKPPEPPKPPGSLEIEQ
Tyrosine-protein kinase Yes (Homo sapiens), sequence (P07947 2-543 limits assumed): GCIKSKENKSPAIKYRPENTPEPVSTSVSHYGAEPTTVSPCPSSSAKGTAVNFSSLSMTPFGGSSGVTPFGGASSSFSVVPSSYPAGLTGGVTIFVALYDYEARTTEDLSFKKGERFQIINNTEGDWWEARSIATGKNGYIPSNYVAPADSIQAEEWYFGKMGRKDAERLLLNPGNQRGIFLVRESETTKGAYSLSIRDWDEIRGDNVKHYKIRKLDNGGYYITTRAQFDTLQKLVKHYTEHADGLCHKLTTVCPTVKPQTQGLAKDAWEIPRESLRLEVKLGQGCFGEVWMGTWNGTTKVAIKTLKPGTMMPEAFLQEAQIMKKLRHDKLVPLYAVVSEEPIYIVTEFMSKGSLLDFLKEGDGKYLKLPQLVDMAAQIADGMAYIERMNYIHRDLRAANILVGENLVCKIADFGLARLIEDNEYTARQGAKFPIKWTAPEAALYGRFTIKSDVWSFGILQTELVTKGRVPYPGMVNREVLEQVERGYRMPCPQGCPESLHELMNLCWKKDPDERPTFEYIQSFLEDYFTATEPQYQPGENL
T1 sequence (Q8N122 whole entry, looked up, other chains not shown, the tested form may be a part): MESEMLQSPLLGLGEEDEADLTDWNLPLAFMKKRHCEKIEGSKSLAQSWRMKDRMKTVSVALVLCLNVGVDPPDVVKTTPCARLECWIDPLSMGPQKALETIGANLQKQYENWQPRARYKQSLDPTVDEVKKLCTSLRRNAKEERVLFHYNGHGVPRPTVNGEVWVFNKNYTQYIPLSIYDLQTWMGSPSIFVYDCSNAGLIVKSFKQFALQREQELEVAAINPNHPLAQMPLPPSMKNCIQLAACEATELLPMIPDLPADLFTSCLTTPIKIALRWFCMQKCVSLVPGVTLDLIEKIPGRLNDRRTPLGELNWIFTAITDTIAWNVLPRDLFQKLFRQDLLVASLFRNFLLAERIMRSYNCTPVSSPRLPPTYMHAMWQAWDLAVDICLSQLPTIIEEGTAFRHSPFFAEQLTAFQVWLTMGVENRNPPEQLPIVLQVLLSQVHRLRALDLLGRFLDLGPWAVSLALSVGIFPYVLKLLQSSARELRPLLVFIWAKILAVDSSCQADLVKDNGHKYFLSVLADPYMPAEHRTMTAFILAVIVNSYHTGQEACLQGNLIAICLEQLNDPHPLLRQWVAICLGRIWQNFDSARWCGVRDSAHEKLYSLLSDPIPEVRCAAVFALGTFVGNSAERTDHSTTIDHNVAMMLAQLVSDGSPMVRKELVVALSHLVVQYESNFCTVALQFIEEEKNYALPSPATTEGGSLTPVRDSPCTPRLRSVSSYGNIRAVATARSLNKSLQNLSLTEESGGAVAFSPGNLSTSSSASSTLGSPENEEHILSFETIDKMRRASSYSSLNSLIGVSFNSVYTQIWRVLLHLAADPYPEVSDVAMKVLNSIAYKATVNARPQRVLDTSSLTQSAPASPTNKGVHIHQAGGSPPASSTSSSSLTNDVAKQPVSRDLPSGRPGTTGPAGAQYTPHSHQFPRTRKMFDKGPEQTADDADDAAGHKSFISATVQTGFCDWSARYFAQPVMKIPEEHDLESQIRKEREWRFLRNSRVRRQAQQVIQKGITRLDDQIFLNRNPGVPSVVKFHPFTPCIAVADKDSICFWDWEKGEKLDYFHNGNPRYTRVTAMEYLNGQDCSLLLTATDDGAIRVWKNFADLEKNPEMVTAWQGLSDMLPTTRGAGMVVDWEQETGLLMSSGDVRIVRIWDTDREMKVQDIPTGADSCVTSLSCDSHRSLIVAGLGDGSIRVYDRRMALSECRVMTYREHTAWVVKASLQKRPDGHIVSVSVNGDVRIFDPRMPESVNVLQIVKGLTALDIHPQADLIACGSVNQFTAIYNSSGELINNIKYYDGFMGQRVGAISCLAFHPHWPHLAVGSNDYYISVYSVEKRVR
T1 sequence (Q9BVC4 whole entry, looked up, other chains not shown, the tested form may be a part): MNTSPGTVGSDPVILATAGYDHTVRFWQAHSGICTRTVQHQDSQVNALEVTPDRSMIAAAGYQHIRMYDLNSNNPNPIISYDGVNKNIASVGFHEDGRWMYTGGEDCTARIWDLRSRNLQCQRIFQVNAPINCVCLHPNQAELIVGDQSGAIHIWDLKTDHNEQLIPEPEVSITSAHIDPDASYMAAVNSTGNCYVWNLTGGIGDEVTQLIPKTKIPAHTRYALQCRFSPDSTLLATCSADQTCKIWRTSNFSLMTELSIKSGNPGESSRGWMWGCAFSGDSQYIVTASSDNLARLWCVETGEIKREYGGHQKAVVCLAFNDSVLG
Mitogen-activated protein kinase; ERK1/ERK2 (Homo sapiens), sequence (P27361 whole entry, looked up): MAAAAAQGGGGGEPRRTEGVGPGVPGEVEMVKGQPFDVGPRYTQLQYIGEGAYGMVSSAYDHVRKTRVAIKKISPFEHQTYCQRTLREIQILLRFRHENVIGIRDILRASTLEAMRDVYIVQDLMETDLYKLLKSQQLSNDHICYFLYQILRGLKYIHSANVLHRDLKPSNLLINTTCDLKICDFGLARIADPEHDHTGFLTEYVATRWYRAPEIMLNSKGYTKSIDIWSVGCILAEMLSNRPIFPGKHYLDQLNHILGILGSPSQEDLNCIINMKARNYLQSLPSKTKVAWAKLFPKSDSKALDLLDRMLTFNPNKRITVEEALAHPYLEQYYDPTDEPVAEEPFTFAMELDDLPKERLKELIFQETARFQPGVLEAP
Mitogen-activated protein kinase; ERK1/ERK2 (Homo sapiens), sequence (P28482 whole entry, looked up): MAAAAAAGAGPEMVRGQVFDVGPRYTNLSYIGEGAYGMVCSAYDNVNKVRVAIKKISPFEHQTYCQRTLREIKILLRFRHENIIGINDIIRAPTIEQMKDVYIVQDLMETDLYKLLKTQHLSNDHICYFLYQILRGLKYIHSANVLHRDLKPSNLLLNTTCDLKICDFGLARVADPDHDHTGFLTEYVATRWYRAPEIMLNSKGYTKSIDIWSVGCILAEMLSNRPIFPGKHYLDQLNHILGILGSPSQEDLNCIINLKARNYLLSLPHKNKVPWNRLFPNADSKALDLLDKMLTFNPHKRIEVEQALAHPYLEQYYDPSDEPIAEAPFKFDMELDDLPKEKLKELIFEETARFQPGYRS
Insulin receptor (Homo sapiens), sequence (P06213 28-758 limits assumed): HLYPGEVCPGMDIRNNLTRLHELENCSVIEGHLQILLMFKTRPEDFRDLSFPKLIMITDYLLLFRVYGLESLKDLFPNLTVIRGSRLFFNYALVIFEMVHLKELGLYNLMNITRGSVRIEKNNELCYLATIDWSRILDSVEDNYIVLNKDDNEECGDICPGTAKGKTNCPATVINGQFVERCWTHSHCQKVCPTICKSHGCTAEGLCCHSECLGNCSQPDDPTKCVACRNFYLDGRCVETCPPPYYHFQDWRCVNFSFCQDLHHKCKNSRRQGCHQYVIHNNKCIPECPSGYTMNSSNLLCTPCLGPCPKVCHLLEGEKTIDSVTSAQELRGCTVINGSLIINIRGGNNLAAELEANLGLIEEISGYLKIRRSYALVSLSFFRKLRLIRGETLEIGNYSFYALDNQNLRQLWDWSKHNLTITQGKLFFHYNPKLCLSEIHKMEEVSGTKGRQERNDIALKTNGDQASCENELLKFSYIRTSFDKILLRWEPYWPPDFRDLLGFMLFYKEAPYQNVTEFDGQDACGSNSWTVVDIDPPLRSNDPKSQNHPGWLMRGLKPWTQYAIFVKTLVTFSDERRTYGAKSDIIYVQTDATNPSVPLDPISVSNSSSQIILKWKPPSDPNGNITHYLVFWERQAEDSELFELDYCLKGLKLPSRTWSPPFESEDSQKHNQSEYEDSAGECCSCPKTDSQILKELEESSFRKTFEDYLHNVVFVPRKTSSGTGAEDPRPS
Insulin receptor (Homo sapiens), sequence (P06213 763-1382 limits assumed): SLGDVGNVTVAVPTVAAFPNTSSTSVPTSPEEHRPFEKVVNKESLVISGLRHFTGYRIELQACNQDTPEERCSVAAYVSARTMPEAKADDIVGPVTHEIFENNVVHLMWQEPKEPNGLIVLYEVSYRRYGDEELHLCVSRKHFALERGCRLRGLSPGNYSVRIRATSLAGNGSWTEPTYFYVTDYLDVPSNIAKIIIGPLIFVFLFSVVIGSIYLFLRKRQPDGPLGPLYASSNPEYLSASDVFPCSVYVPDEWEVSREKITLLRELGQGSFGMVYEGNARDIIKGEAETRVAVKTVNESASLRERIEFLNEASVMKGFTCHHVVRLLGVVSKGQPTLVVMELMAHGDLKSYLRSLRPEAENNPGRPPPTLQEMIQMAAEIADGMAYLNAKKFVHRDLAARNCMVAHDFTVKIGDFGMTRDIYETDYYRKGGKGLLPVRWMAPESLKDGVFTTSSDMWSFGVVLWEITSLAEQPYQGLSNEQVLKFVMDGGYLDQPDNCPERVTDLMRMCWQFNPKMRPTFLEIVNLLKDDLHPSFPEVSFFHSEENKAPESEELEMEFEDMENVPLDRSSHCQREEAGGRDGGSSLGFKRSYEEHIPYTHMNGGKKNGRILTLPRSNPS

Molecule `COc1ccc(-c2ccc3c(N4CCOCC4)nc(N4C[C@@H](C)O[C@@H](C)C4)nc3n2)cc1CO` [Ku-0063794] has an Activity [1] of 80%, an Activity [2] of 83% and an Activity [3] of 110%. For the same molecule, the Activity [4] was 106%, the Activity [5] was 94% and the Activity [6] was 100%. The Activity [7] was 101%, the Activity [8] was 105% and the Activity [9] was 104%. For the same molecule, the Activity [10] was 75%, the inhibition [11] was “inactive” and the inhibition (mTORC1 (Homo sapiens) [12]) was “Dose-Dependent Effect”. The Activity [13] was 67%, the Activity [14] was 103% and the Activity [15] was 81%. The inhibition (mTORC1 (Homo sapiens) [16]) was “Dose-Dependent Effect” and the Activity [17] was 90%.
